The M2OR odorant receptor database

Columns and labels:
Conditions in all cases: stereoisomer not certain
[1] = target: UniProt Q8VGE3
Procedure, shortened: (§1)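 Transient luciferase assays in mammalian cell lines were common, though methods varied by source. The values come from published papers and their supplementary material, with extra details from the original authors when needed. Responsive refers to a measured signal the original authors judged statistically different from baseline, and non-responsive (inactive) to the remainder.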

[2] = target: UniProt Q8VGK6
Procedure, shortened: as §1

[3] = target: T1, UniProt Q8VGC6
T1 sequence (whole entry): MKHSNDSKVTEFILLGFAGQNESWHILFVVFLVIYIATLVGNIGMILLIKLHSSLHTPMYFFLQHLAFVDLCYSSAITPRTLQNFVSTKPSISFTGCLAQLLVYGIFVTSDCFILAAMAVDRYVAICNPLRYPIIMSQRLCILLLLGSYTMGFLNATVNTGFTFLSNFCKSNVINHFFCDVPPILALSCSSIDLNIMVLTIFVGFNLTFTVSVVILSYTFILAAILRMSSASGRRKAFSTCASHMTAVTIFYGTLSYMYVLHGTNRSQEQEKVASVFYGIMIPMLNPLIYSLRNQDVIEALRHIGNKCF
Procedure, shortened: as §1

[4] = target: T2, UniProt Q8VGD7
T2 sequence (whole entry): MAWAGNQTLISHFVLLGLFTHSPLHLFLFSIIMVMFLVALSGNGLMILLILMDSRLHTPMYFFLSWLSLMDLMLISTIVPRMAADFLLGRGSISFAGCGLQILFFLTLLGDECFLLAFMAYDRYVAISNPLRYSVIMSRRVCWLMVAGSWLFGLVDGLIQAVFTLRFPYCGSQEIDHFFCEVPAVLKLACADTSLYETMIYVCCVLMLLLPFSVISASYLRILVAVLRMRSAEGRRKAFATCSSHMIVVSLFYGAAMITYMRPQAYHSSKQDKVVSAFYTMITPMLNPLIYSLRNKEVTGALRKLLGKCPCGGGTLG
Procedure, shortened: as §1

[5] = target: T3, UniProt Q8VGH1
T3 sequence (whole entry): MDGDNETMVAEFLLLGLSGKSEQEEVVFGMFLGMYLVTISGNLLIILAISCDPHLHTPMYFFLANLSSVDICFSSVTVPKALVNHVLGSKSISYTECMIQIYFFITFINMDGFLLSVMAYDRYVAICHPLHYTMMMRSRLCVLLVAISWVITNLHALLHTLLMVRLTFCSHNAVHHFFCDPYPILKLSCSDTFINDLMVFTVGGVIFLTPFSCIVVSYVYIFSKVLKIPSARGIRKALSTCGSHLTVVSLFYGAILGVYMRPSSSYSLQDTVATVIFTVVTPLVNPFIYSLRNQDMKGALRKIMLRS
Procedure, shortened: as §1

[6] = target: T4, UniProt Q8VGJ1
T4 sequence (whole entry): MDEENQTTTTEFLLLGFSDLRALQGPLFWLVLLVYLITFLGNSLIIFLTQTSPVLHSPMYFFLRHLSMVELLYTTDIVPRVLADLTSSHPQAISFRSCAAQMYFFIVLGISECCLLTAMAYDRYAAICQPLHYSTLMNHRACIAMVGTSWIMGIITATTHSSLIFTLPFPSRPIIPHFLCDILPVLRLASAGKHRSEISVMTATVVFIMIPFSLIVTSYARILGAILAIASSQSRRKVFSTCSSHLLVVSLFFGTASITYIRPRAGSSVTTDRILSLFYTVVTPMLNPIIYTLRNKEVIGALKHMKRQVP
Procedure, shortened: as §1

[7] = target: T5, UniProt Q8VGJ3
T5 sequence (whole entry): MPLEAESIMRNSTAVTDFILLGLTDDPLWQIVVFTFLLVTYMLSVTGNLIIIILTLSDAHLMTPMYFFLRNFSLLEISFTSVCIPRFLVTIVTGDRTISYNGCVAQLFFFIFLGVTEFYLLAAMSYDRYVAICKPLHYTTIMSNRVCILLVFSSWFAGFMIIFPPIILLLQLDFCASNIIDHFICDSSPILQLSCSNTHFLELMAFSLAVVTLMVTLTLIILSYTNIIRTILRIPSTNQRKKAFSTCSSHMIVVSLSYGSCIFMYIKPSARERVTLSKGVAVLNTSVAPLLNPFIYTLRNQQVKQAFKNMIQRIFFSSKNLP
Procedure, shortened: as §1

[8] = target: T6, UniProt Q8VGJ5
T6 sequence (whole entry): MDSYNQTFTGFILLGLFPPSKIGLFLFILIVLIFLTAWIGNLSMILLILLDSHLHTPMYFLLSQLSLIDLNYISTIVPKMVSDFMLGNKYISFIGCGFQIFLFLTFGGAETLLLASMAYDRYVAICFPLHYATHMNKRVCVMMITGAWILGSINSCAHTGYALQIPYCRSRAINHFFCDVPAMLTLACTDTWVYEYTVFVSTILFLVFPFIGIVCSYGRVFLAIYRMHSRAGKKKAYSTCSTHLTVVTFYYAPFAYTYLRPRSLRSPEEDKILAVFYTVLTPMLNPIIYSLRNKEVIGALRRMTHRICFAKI
Procedure, shortened: as §1

[9] = target: T7, UniProt Q8VGL0
T7 sequence (whole entry): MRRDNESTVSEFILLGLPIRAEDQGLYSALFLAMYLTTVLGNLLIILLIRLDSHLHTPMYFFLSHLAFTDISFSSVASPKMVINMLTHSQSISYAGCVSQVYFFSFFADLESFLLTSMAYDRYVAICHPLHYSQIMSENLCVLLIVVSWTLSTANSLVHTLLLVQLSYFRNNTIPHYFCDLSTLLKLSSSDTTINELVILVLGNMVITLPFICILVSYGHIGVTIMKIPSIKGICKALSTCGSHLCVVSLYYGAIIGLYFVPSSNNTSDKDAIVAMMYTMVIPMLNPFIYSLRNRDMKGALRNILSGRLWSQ
Procedure, shortened: as §1

[10] = target: T8, UniProt Q8VGL7
T8 sequence (whole entry): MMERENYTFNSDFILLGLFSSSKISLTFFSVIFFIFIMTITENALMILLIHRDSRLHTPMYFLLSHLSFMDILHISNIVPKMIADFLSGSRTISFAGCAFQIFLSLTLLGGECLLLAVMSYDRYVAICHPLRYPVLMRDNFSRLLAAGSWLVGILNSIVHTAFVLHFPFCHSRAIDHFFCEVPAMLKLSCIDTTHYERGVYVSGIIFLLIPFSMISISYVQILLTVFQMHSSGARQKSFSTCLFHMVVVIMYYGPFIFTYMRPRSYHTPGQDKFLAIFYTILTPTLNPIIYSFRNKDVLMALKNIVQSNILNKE
Procedure, shortened: as §1

[11] = target: T9, UniProt Q8VGM2
T9 sequence (whole entry): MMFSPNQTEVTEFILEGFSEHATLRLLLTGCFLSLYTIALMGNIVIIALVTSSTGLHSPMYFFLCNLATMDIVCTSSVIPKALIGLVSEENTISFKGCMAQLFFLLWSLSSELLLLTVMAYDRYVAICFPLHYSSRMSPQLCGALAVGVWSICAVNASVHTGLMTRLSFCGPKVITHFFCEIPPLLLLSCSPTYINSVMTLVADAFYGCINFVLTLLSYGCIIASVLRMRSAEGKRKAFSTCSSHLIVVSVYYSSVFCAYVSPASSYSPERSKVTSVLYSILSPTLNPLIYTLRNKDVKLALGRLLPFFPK
Procedure, shortened: as §1

[12] = target: T10, UniProt Q8VGP6
T10 sequence (whole entry): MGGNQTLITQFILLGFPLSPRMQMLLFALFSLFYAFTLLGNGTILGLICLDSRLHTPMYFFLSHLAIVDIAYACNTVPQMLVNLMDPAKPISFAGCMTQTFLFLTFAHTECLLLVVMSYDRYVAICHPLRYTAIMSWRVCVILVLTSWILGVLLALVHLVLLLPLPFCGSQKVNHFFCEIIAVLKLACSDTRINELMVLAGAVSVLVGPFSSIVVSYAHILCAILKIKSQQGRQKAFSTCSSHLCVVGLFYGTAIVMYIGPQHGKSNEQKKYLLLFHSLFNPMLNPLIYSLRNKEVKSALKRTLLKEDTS
Procedure, shortened: as §1

[13] = target: T11, UniProt Q8VGQ3
T11 sequence (whole entry): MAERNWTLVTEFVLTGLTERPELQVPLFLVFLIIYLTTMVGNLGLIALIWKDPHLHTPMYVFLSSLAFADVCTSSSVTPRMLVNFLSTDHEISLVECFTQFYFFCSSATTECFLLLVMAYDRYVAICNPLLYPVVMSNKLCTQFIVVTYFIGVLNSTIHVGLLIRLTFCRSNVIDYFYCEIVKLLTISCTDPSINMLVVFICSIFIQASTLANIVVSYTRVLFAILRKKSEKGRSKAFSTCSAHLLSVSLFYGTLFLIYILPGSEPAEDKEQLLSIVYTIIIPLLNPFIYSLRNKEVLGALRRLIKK
Procedure, shortened: as §1

[14] = target: T12, UniProt Q8VGT4
T12 sequence (whole entry): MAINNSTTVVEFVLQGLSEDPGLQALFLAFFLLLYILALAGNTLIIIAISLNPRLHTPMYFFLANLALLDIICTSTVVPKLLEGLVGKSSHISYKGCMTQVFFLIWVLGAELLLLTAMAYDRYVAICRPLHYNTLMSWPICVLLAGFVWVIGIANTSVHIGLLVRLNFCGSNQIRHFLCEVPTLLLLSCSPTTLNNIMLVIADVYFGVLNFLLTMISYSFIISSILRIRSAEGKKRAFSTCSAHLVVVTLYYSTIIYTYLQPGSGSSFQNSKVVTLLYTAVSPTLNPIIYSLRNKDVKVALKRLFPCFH
Procedure, shortened: as §1

[15] = target: T13, UniProt Q8VGU3
T13 sequence (whole entry): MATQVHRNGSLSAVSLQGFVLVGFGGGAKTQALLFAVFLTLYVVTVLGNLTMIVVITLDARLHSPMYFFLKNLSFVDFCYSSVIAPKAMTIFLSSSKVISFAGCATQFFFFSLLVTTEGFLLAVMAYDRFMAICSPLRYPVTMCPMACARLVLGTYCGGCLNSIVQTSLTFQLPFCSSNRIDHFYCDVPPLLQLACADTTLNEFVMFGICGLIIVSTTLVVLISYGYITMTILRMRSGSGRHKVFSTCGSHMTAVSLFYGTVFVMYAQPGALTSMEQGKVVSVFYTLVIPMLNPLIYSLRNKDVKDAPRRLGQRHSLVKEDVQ
Procedure, shortened: as §1

[16] = target: T14, UniProt Q8VGV1
T14 sequence (whole entry): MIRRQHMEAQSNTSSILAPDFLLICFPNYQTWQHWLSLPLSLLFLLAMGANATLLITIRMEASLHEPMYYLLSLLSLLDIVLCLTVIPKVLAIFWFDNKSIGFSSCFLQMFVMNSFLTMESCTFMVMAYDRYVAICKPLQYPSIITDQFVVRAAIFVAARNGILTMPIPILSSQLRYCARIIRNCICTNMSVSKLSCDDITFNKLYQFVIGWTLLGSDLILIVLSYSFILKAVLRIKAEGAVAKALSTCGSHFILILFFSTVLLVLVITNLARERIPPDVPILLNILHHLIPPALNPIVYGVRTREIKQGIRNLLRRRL
Procedure, shortened: as §1

[17] = target: T15, UniProt Q8VGV7
T15 sequence (whole entry): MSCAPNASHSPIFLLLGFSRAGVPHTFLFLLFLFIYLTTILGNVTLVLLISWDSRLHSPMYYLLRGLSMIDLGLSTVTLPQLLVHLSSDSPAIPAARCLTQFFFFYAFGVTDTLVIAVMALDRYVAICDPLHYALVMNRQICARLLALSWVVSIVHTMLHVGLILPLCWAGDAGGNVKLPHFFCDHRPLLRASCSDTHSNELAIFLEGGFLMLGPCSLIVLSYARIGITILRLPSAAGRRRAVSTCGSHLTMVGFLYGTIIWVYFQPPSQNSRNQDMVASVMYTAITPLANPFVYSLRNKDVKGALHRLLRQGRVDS
Procedure, shortened: as §1

[18] = target: T16, UniProt Q8VGX3
T16 sequence (whole entry): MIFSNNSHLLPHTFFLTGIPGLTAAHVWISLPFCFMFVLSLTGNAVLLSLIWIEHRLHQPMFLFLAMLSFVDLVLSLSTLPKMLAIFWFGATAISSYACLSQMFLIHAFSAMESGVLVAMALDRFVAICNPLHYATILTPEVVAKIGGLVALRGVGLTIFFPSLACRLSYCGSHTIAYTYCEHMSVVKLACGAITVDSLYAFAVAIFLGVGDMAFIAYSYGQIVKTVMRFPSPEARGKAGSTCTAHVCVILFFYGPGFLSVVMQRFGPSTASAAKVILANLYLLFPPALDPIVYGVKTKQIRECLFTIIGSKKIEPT
Procedure, shortened: as §1

[19] = target: T17, UniProt Q8VGX5
T17 sequence (whole entry): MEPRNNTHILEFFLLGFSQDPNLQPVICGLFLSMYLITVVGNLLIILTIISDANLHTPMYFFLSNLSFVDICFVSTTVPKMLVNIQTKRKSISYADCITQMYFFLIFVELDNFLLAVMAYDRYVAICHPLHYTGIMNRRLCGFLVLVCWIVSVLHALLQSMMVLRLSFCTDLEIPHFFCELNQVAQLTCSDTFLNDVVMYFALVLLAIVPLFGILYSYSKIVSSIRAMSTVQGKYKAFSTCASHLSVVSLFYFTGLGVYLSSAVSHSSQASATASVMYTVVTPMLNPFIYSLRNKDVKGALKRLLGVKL
Procedure, shortened: as §1

Measured: odorant receptor agonist call

UniProt Q8VGE3, sequence (Q8VGE3 as listed by the source): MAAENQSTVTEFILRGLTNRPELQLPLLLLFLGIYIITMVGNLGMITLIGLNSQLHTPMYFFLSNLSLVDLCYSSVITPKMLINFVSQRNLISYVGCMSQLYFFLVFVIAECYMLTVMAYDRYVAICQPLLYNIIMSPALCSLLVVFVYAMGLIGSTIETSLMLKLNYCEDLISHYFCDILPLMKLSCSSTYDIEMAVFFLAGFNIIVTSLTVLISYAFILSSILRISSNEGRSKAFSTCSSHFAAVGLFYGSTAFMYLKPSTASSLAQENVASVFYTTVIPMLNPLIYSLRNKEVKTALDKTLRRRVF
UniProt Q8VGK6, sequence (Q8VGK6 as listed by the source): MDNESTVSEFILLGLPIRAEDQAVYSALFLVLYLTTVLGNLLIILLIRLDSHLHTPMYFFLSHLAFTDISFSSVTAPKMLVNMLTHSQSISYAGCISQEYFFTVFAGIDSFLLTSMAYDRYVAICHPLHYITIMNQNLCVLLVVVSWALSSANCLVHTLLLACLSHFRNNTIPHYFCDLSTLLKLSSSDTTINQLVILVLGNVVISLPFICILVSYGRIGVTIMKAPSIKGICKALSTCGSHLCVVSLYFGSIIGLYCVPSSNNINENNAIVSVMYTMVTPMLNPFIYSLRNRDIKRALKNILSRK

O=c1ccc2ccccc2o1
active: [1] | [2]

O=C1CCOc2ccccc21
active: [1] | [2]

CC(C)=CCCC(C)=CCO
active: [3] | [19]
not listed: [1] | [2]
inactive: all other assays above

CC(C)=CCCC(C)CCO (configuration not stated)
active: [3] | [9]
not listed: [1] | [2]
inactive: all other assays above

CCCCCCCOC(=O)C(C)C
inactive: [3] | [7] | [9] | [15] | [17] | [18] | [19]

CCCO
inactive: [3] | [7] | [9] | [15] | [17] | [18] | [19]
